Assay results reported in ChEMBL document CHEMBL3352173, “Optimization of pyrrolamide topoisomerase II inhibitors toward identification of an antibacterial clinical candidate (AZD5099)” (J Med Chem, 2014).
Values after ≈ are worked out from the molar mass of the structure shown.

Legend:
[1] = test system: Haemophilus influenzae; experiment: Antimicrobial activity against Haemophilus influenzae by broth microdilution/CLSI method; type: functional; conditions: Haemophilus influenzae; read-out: MIC
[2] = Solubility of the compound; type: physicochemical
[3] = molecular target: DNA gyrase subunit B (Staphylococcus aureus, UniProt P0A0K8); experiment: Inhibition of ATPase activity of Staphylococcus aureus GyrB
Outline: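 IC50 was determined against S. aureus GyrB in the routine screening assay. The enzyme concentration limits resolution below 10 nM.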

[4] = Clearance in rat at 10 mg/kg, iv; type: ADME, organism-based; design: dose 10 mg/kg, route intravenous; conditions: in vivo
[5] = Octanol-phosphate buffer distribution coefficient, log D of the compound at pH 7.4 by shake flask method; type: physicochemical
[6] = test system: Escherichia coli; experiment: Antimicrobial activity against wild-type Escherichia coli Eco523 by broth microdilution/CLSI method; type: functional; conditions: Escherichia coli, Eco523; read-out: MIC
[7] = Percentage unbound in human plasma; type: ADME, cell-free
[8] = test system: Streptococcus pyogenes; experiment: Antimicrobial activity against Streptococcus pyogenes by broth microdilution/CLSI method; type: functional
[9] = test system: Escherichia coli; experiment: Antimicrobial activity against Escherichia coli tolC- by broth microdilution/CLSI method; type: functional; conditions: Escherichia coli; read-out: MIC
[10] = test system: Staphylococcus aureus; experiment: Antimicrobial activity against methicillin-sensitive Staphylococcus aureus by broth microdilution/CLSI method; type: functional; conditions: Staphylococcus aureus; read-out: MIC
[11] = Ratio of MIC for methicillin, quinolone-resistant Staphylococcus aureus to fraction unbound in human plasma; type: ADME
[12] = test system: Moraxella catarrhalis; experiment: Antimicrobial activity against Moraxella catarrhalis by broth microdilution/CLSI method; type: functional; conditions: Moraxella catarrhalis; read-out: MIC
[13] = test system: Staphylococcus aureus; experiment: Antimicrobial activity against methicillin, quinolone-resistant Staphylococcus aureus by broth microdilution/CLSI method; type: functional; conditions: Staphylococcus aureus; read-out: MIC
[14] = test system: Streptococcus pneumoniae; experiment: Antibacterial activity against Streptococcus pneumoniae by broth microdilution/CLSI method; type: functional; conditions: Streptococcus pneumoniae; read-out: MIC

Chain of DNA gyrase subunit B (P0A0K8 whole entry): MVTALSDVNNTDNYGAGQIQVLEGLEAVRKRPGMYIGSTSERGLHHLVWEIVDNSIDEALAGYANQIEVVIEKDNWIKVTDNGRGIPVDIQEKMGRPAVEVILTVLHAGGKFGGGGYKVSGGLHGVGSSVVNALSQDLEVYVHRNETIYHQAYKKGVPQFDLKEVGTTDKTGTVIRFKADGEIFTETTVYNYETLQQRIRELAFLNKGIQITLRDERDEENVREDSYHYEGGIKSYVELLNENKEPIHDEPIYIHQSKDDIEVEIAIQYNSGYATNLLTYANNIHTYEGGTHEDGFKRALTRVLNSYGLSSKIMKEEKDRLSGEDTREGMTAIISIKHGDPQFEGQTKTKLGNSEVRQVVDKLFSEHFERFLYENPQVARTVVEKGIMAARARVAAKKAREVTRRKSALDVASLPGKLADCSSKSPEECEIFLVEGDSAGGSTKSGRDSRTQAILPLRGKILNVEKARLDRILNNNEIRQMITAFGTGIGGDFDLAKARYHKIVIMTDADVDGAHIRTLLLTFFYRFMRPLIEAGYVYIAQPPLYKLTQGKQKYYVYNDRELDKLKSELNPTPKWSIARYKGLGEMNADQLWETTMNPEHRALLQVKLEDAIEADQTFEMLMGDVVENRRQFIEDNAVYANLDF

SMILES | MIC [1] [mg/L] | solubility [2] [µM] | IC50 [3] [µM] | clearance [4] [L/h/kg] | logD [5] | MIC [6] [mg/L] | fraction unbound [7] | MIC [8] [mg/L] | MIC [9] [mg/L] | MIC [10] [mg/L] | Ratio [11] | MIC [12] [mg/L] | MIC [13] [mg/L] | MIC [14] [mg/L]
COCC(COC)(COC)NC(=O)c1nc(N2CC[C@@H](NC(=O)c3[nH]c(C)c(Cl)c3Cl)[C@@H](OC)C2)sc1C(=O)O | 0.15 (≈ 0.241 µM) | 720 (≈ 448 µg/mL) | < 0.01 | 1.08 | 1.9 | 29 (≈ 46.6 µM) | 0.047 | 0.016 (≈ 0.0257 µM) | 1.3 (≈ 2.09 µM) | 0.031 (≈ 0.0498 µM) | 0.66 | 0.008 (≈ 0.0129 µM) | 0.031 (≈ 0.0498 µM) | 0.016 (≈ 0.0257 µM)
CNC(=O)c1nc(N2CC[C@@H](NC(=O)c3[nH]c(C)c(Cl)c3Cl)[C@@H](OC)C2)sc1C(=O)O | 0.14 (≈ 0.285 µM) | 56 (≈ 27.5 µg/mL) | < 0.01 | 0.84 | 1.3 | 18 (≈ 36.7 µM) | 0.02 | 0.013 (≈ 0.0265 µM) | 0.3 (≈ 0.612 µM) | 0.063 (≈ 0.128 µM) | 3.15 | 0.011 (≈ 0.0224 µM) | 0.063 (≈ 0.128 µM) | 0.016 (≈ 0.0326 µM)
CO[C@H]1CN(c2nc(C(C)=O)c(C(=O)O)s2)CC[C@H]1NC(=O)c1[nH]c(C)c(Cl)c1Cl | 0.15 (≈ 0.316 µM) | 890 (≈ 423 µg/mL) | < 0.01 | 0.558 | 0.36 | 30 (≈ 63.1 µM) | 0.019 | 0.02 (≈ 0.0421 µM) | 0.26 (≈ 0.547 µM) | 0.063 (≈ 0.133 µM) | 3.7 | 0.02 (≈ 0.0421 µM) | 0.063 (≈ 0.133 µM) | 0.02 (≈ 0.0421 µM)
CO[C@H]1CN(c2nc(C(=O)NC[C@H](C)OC)c(C(=O)O)s2)CC[C@H]1NC(=O)c1[nH]c(C)c(Cl)c1Cl | 0.13 (≈ 0.237 µM) |  | < 0.01 | 0.78 |  | > 8 | 0.027 | < 0.008 | 0.5 (≈ 0.912 µM) | 0.031 (≈ 0.0565 µM) | 1.1 | < 0.008 | 0.031 (≈ 0.0565 µM) | 0.016 (≈ 0.0292 µM)
CO[C@H]1CN(c2nc(-c3cncc(OCCN(C)C)n3)c(C(=O)O)s2)CC[C@H]1NC(=O)c1[nH]c(C)c(Cl)c1Cl | 0.23 (≈ 0.384 µM) | 770 (≈ 461 µg/mL) | < 0.01 | 0.576 | 0.8 | 60 (≈ 100 µM) | 0.037 | 0.031 (≈ 0.0518 µM) | 0.23 (≈ 0.384 µM) | 0.13 (≈ 0.217 µM) | 5.1 |  | 0.19 (≈ 0.317 µM) | 0.011 (≈ 0.0184 µM)
CO[C@H]1CN(c2nc(C(=O)NCC3OCCO3)c(C(=O)O)s2)CC[C@H]1NC(=O)c1[nH]c(C)c(Cl)c1Cl | 0.1 (≈ 0.178 µM) | 940 (≈ 529 µg/mL) | < 0.01 | 1.98 | 0.76 | > 8 | 0.028 | 0.02 (≈ 0.0356 µM) | 0.79 (≈ 1.4 µM) | 0.063 (≈ 0.112 µM) | 3.6 | 0.013 (≈ 0.0231 µM) | 0.1 (≈ 0.178 µM) | 0.04 (≈ 0.0711 µM)
COCn1ccnc1-c1nc(N2CC[C@@H](NC(=O)c3[nH]c(C)c(Cl)c3Cl)[C@@H](OC)C2)sc1C(=O)O | 0.5 (≈ 0.92 µM) | 170 (≈ 92.4 µg/mL) | < 0.01 | 1.62 | 0.24 | 16 (≈ 29.4 µM) | 0.071 | < 0.06 | 0.25 (≈ 0.46 µM) | < 0.06 | < 0.9 | < 0.06 |  | < 0.06
COc1cc(OC)nc(-c2nc(N3CC[C@@H](NC(=O)c4[nH]c(C)c(Cl)c4Cl)[C@@H](OC)C3)sc2C(=O)O)n1 | 0.25 (≈ 0.437 µM) |  | < 0.01 | 0.378 | 1.7 | 32 (≈ 56 µM) | 0.036 | 0.016 (≈ 0.028 µM) | 1 (≈ 1.75 µM) | 0.025 (≈ 0.0437 µM) | 1.4 | 0.016 (≈ 0.028 µM) | 0.05 (≈ 0.0875 µM) | 0.016 (≈ 0.028 µM)
COc1ccnc(-c2nc(N3CC[C@@H](NC(=O)c4[nH]c(C)c(Cl)c4Cl)[C@@H](OC)C3)sc2C(=O)O)n1 | 0.25 (≈ 0.462 µM) |  | < 0.01 | 0.378 |  | 16 (≈ 29.6 µM) | 0.036 | < 0.06 |  | < 0.06 | 1.75 | < 0.06 |  | < 0.06
CO[C@H]1CN(c2nc(C(F)F)c(C(=O)O)s2)CC[C@H]1NC(=O)c1[nH]c(C)c(Cl)c1Cl | 1 (≈ 2.07 µM) | 690 (≈ 333 µg/mL) | < 0.01 | 4.2 | 0.52 | > 8 |  | 0.13 (≈ 0.269 µM) | 0.5 (≈ 1.03 µM) | 2 (≈ 4.14 µM) |  | 0.063 (≈ 0.13 µM) | 2 (≈ 4.14 µM) | 0.063 (≈ 0.13 µM)
CO[C@H]1CN(c2nc(CN3CCOCC3)c(C(=O)O)s2)CC[C@H]1NC(=O)c1[nH]c(C)c(Cl)c1Cl (racemic) | 4 (≈ 7.51 µM) | > 1000 | < 0.01 | 0.015 | 1.4 | 0.13 (≈ 0.244 µM) | 0.057 | 0.25 (≈ 0.47 µM) | > 8 | 2 (≈ 3.76 µM) | 35 | 1 (≈ 1.88 µM) | 2 (≈ 3.76 µM) | 0.25 (≈ 0.47 µM)
CO[C@H]1CN(c2nc(C)c(C(=O)O)s2)CC[C@H]1NC(=O)c1[nH]c(C)c(Cl)c1Cl | 0.072 (≈ 0.161 µM) | 450 (≈ 201 µg/mL) | < 0.01 | 1.56 | 1.2 | > 8 | 0.018 | < 0.008 | 0.25 (≈ 0.559 µM) | 0.031 (≈ 0.0693 µM) | 2.9 | 0.008 (≈ 0.0179 µM) | 0.053 (≈ 0.118 µM) | 0.013 (≈ 0.0291 µM)
CO[C@H]1CN(c2nc3cccc(C(=O)O)c3s2)CC[C@H]1NC(=O)c1[nH]c(C)c(Cl)c1Cl | 0.031 (≈ 0.0641 µM) | < 1 | < 0.01 | 3.6 | 1.7 | 8 (≈ 16.6 µM) | < 0.01 |  | 0.25 (≈ 0.517 µM) | 0.031 (≈ 0.0641 µM) | > 31 | < 0.001 | 0.031 (≈ 0.0641 µM) | 0.032 (≈ 0.0662 µM)
CO[C@H]1CN(c2nc(C(=O)NC3COC(C)(C)OC3)c(C(=O)O)s2)CC[C@H]1NC(=O)c1[nH]c(C)c(Cl)c1Cl | 0.16 (≈ 0.271 µM) | > 1000 | < 0.01 | 2.28 | 1.2 | 14 (≈ 23.7 µM) | 0.036 | 0.016 (≈ 0.0271 µM) | 0.76 (≈ 1.29 µM) | < 0.06 | < 1.8 | 0.008 (≈ 0.0135 µM) |  | 0.016 (≈ 0.0271 µM)
CO[C@H]1CN(c2nc(C(=O)O)cs2)CC[C@H]1NC(=O)c1[nH]c(C)c(Cl)c1Cl | 0.1 (≈ 0.231 µM) | 930 (≈ 403 µg/mL) | < 0.01 | 2.94 | 0.25 | > 8 | 0.022 | 0.035 (≈ 0.0808 µM) | 0.1 (≈ 0.231 µM) | 0.2 (≈ 0.462 µM) | 15 | 0.05 (≈ 0.115 µM) | 0.32 (≈ 0.738 µM) | 0.2 (≈ 0.462 µM)
CO[C@H]1CN(c2nc(-c3nc(C)no3)c(C(=O)O)s2)CC[C@H]1NC(=O)c1[nH]c(C)c(Cl)c1Cl | 0.13 (≈ 0.252 µM) | 630 (≈ 325 µg/mL) | < 0.01 | 6.6 | 0.07 | 32 (≈ 62.1 µM) | 0.015 | < 0.06 | 0.5 (≈ 0.97 µM) | 0.13 (≈ 0.252 µM) | 8.7 | < 0.06 | 0.13 (≈ 0.252 µM) | < 0.06
CO[C@H]1CN(c2nc(-c3cn(C)cn3)c(C(=O)O)s2)CC[C@H]1NC(=O)c1[nH]c(C)c(Cl)c1Cl | 2 (≈ 3.9 µM) | 3 (≈ 1.54 µg/mL) | < 0.01 |  | 2.5 | 16 (≈ 31.2 µM) | 0.019 | < 0.06 | < 0.06 | 0.13 (≈ 0.253 µM) | 6.8 | < 0.06 | 0.13 (≈ 0.253 µM) | < 0.06
CO[C@H]1CN(c2nc(C(=O)NCC3(C)OCCO3)c(C(=O)O)s2)CC[C@H]1NC(=O)c1[nH]c(C)c(Cl)c1Cl | 0.11 (≈ 0.191 µM) | 620 (≈ 357 µg/mL) | < 0.01 | 2.04 | 1 | 11 (≈ 19.1 µM) | 0.032 | 0.016 (≈ 0.0278 µM) | 0.5 (≈ 0.867 µM) | 0.063 (≈ 0.109 µM) | 2.6 | 0.016 (≈ 0.0278 µM) | 0.084 (≈ 0.146 µM) | 0.016 (≈ 0.0278 µM)
CO[C@H]1CN(c2nc(-c3ccncn3)c(C(=O)O)s2)CC[C@H]1NC(=O)c1[nH]c(C)c(Cl)c1Cl | 0.12 (≈ 0.235 µM) | 350 (≈ 179 µg/mL) | < 0.01 | 0.228 | 1.7 | 16 (≈ 31.3 µM) | 0.042 | < 0.06 | 0.5 (≈ 0.978 µM) | < 0.06 | 0.74 | < 0.06 | 0.031 (≈ 0.0606 µM) | < 0.06
CO[C@H]1CN(c2nc(C(=O)NN3CCOCC3)c(C(=O)O)s2)CC[C@H]1NC(=O)c1[nH]c(C)c(Cl)c1Cl | 1.4 (≈ 2.49 µM) | > 1000 | < 0.01 |  | -0.15 | > 64 | 0.071 | 0.25 (≈ 0.445 µM) | 1 (≈ 1.78 µM) | 2 (≈ 3.56 µM) | 56 | 0.35 (≈ 0.623 µM) | 4 (≈ 7.12 µM) | 0.25 (≈ 0.445 µM)
